Bioassay records: PubChem BioAssay, The Scripps Research Institute Molecular Screening Center
Compounds with a hit are over-represented: about 3% of the library has one in this group of screens.
5HT1a antag – antagonists of human 5-HT1a serotonin receptor; CHO 5-HT1a Ga15 NFAT-bla reporter, antagonist mode; inhibition, % at 10 µM; 62,000 compounds, 0.68% hits; AID 612;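 active = inhibition above the mean of all tested compounds plus 3 SD, cut at about 43% in these data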;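 also: receptor stimulated by 5-CT agonist at 100 nM near EC80; beta-lactamase reporter measured by ratiometric fluorescence of a cleavable substrate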
5HT1E antag – antagonists of human 5-HT1E serotonin receptor | P28566 | CHO 5-HT1E Ga15 NFAT-bla reporter, FRET, antagonist | inhibition, % at 6 µM | 65,000 compounds, 0.99% hits | AID 571;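 active = inhibition above a set limit, the mean inhibition across every tested compound plus 3 SD, cut at about 29% in these data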;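 also: signal is the 460 over 535 nm emission ratio of beta-lactamase substrate; 0% = agonist plus DMSO wells and 100% = wells without agonist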
S1P3 ag – S1P3 (human) receptor agonism; S1P3 NFAT-BLA reporter cells, FRET ratio; relative to 1 µM S1P, basal subtracted; 60,000 compounds, 0.1% hits; activation, % at 4.5 µM; Q99500; AID 373;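 active = activation above the screen-wide mean plus 3 SD, cut at about 4.5% in these data, passing the limit was not always enough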
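Benchmarks: high control 1 µM S1P / System: stable CHO line with human S1P3, Gα16, NFAT-BLA reporter / Dosing: single compound concentration, 4.5 µM final / Timing: 4 h compound at 37 °C, 2 h substrate at RT / Measured by: FRET β-lactamase substrate fluorescence, excitation 405 nm, 460/535 nm emission ratio, background-subtracted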
HTR1E agonist – activates the human 5-HT1E serotonin receptor; CHO 5-HT1E Ga15 NFAT-bla reporter, FRET; 0% DMSO wells, 100% control agonist wells; 65,000 compounds, 0.69% hits; activation, % at 6 µM; P28566;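 active = activation above a set limit, the screen-wide mean activation plus 3 SD, cut at about 8.5% in these data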;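 also: 100% = positive control agonist at 1 µM giving full maximal response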
S1P1 ag-PAM – S1P1 (human) agonism or agonism potentiation; S1P1 CRE-bla cells, forskolin, beta-lactamase FRET, potentiator mode; S1P1 agonist co-added at EC20, 2 nM; 100% = saturating reference agonist, 0% = basal; 56,000 compounds, 0.57% hits; AID 449; activation, % at 9.5 µM;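 active = activation above a cutoff set at the mean activation of all tested compounds plus 3 SD, cut at about 54% in these data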;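 also: forskolin at 4 µM as EC80 and the EC20 agonist is SEW2871; 100% = SEW2871 at its EC100 plus forskolin at EC80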
Target sequence (P21453 whole entry, looked up): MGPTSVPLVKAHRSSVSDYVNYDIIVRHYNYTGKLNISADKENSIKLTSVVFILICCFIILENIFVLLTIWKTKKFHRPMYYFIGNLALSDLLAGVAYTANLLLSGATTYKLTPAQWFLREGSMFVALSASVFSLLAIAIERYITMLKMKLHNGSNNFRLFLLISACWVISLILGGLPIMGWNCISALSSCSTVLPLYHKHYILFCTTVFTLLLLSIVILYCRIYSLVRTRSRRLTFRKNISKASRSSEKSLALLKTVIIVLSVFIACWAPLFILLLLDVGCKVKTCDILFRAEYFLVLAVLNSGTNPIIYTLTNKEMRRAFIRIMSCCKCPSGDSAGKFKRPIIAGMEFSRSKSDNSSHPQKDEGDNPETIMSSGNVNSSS
HTR1A agonist – 5-HT1a (human) receptor agonism; CHO 5-HT1a Ga15 NFAT-bla reporter, FRET ratio; 0% basal, 100% maximal reference agonist; activation, % at 10 µM; 65,000 compounds, 0.56% hits; AID 567;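 active = activation above the screen-wide mean activation plus 3 SD, cut at about 19% in these data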;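 also: 0% = DMSO wells and 100% = 5-CT at EC100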
An asterisk follows results filed as active; nt = not tested or not shown.

SMILES	5HT1a antag	5HT1E antag	S1P3 ag	HTR1E agonist	S1P1 ag-PAM	HTR1A agonist
Cc1cc(NC(=O)c2oc3ccccc3c2C)ccc1-n1cnnn1	6	-5	-2	0	79	1
Cc1cc(C)n(-c2nc(NCc3cccnc3)c3c4c(sc3n2)COC(C)(C)C4)n1	-6	15	13*	0	-86	1
COCCn1c(C)cc(C(=O)CSc2nc3ccccc3o2)c1C	-5	-1	0	0	66*	1
Cn1c(C(=O)NCCCN2CCN(c3ccc(F)cc3)CC2)cc2c(=O)n(C)c3ccccc3c21	65*	2	-1	1	-10	14
CCCC(=O)Nc1ccc(OCC(=O)OC)cc1	-12	-4	1	0	-8	0
O=C(Nc1cccc(S(=O)(=O)C(F)F)c1)c1ccc(S(=O)(=O)N2CCOCC2)cc1	0	-4	-1	0	-1	2
CC1CN(CCC(=O)Nc2ccc3c(c2)OCO3)CC(C)O1 (stereo not given)	-11	-3	nt	1	nt	1
O=C(CSc1cccc2cccnc12)N1CCCC1	17	42*	0	0	46	-1
Cc1cccc(-n2cnc3cc(C(=O)N4CCCCC4)ccc32)c1	-7	-5	nt	0	nt	45*
CCN(CC)C(=O)CN(C#N)c1nc(NC(C)C)nc(NC(C)C)n1	nt	-11	-1	0	8	-1
CCOC(=O)N1CCC(NC(=O)C2CCCN(Cc3nc(-c4cccc(Cl)c4)oc3C)C2)CC1 (stereo not given)	25	12	-2	1	103*	2
CC1=C(C(=O)OCc2ccccc2)C(c2ccc(N3CCOCC3)cc2)NC(=O)N1 (stereo not given)	-5	8	0	0	-26	0
COc1ccc2c(c1)C(=O)N(c1ccccc1OC)C(=O)C2(C)C	-1	10	0	0	3	-1
Cc1ccc2nc(C(F)(F)F)c(C#N)c(N)c2c1	nt	35*	-4	-1	64*	-1
CC1Cc2ccccc2N1C(=O)CSc1nnc(CSc2ncccn2)n1C (stereo not given)	4	-9	1	1	10	4
CCOc1nc(-c2ccccc2)ccc1-c1noc(-c2ccncc2)n1	-2	-6	0	-1	13	-2
COc1ccc(-n2nnnc2S(=O)(=O)CC(=O)N2CCCCC2)cc1	92*	69*	-2	-1	110	-1
CC1Cc2ccccc2N1C(=O)COC(=O)Cn1cnc2ccccc2c1=O (stereo not given)	-4	-14	0	0	-27	-5
Cc1ccc2c(c1)[nH]c1c(N3CCN(Cc4ccccc4)CC3)ncnc12	24	9	-2	1	133*	-1
CCCCOc1ccc(NC(=O)c2cnc(C)cn2)cc1	4	-2	nt	0	nt	0
Nc1cccc2cnccc12	30	33*	-2	0	20	-2
COc1ccc(-c2nnc(SCC(=O)NC(C)c3ccccc3)o2)cc1OC (stereo not given)	8	-8	-1	1	-8	0
CCCC(=O)Nc1cccc(NC(=O)c2ccc3c(c2)OCO3)c1	5	3	-1	14*	-11	-1
CC(=O)Nc1nc2n(n1)C(c1ccccc1)C=C(c1ccccc1)N2 (stereo not given)	30	34*	-2	-1	nt	-2
CCN(CC)c1nc(Nc2ccccc2)nc(Oc2ccc(=O)[nH]n2)n1	14	22	-2	0	-15	-4
SMILES	5HT1a antag	5HT1E antag	S1P3 ag	HTR1E agonist	S1P1 ag-PAM	HTR1A agonist
O=C(N1CCCCCC1)N1CCN(C(=O)N2CCOCC2)CC1	7	4	0	0	-6	0
Cn1c(N2CCOCC2)nc(-c2ccccc2)c1-c1ccccc1	0	-6	1	20*	5	2
CCOC(=O)COc1cccc2c(=O)n(CC(=O)N3CCc4ccccc43)ccc12	6	16	-1	1	-4	-1
COCCCNC(=O)c1c(N)n(/N=C/c2cccs2)c2nc3ccccc3nc12	nt	-31	3	26*	-123	86*
CC(=O)Nc1cc(OC(C)=O)c2nonc2c1OC(C)=O	78*	103*	-2	1	98*	7
CCc1c(C)sc(NC(=O)c2cc(-c3ccco3)on2)c1C#N	3	1	-1	0	92*	-2
COc1ccc(C(OC(=O)c2ccco2)C(=O)NC2CCCCC2)cc1OC (stereo not given)	2	-3	0	0	-6	-2
CC12CC(c3ccccc3O1)C(C(=O)N1CCOCC1)C(=O)N2 (stereo not given)	8	6	-1	-1	-18	-2
CCN(CC)C(=O)CSc1nc2ccccc2c(=O)n1CC1CCCCC1	nt	37*	-7	0	25	4
Cc1ccc(C(C)n2cc(C(=O)NCc3ccncc3)nn2)cc1 (stereo not given)	8	1	nt	-2	nt	-1
CSc1ccccc1NC(=O)CN(Cc1ccc(Cl)cc1)S(C)(=O)=O	17	11	-1	-1	-23	-2
CC(C)CSc1nc(N2CCOCC2)c2c(c1C#N)CC(C)(C)SC2	nt	29*	-3	-1	-12	-1
CCOC(=O)c1[nH]c2ccc(OC)cc2c1NC(=O)OC	5	-9	0	0	-6	-3
CCOC(=O)CC12CN3CN(C1)CC(CC(=O)OCC)(C3)C2=O	-6	0	1	0	-3	0
CSC1=NCCN1C(=O)c1ccc2c(c1)OCO2	0	2	-1	0	-6	0
CSC1=NCCN1C(=O)Cc1ccc(Cl)cc1	8	-1	-1	1	-11	-4
COc1nc(OC)nc(N2CCC(C(=O)Nc3cccc4ccccc34)CC2)n1	10	8	-1	0	-16	-4
CCC(=Nc1ccc(Cc2ccncc2)cc1)c1c(O)n(C)c(=O)n(C)c1=O	-9	5	-1	0	3	-1
CCCCN(C)C(=O)c1c[nH]c2ccc(S(=O)(=O)N3CCOCC3)cc2c1=O	5	-4	-1	0	-9	-3
CC(=O)NCCN=Cc1sc2ccccc2c1O	-1	-3	nt	0	nt	49*
